Active and inactive are the calls of the source. The calls are words filed in the database; no cut-off is given here.
How the values were obtained:
HL-60 [1] = experiment: Induction of cell differentiation in human HL60 cells at 5.0 uM after 72 hrs by NBT reduction assay relative to control; type: functional
HL-60 [2] = experiment: Cytotoxicity against human HL60 cells at 1.0 uM after 72 hrs by MTT assay; type: functional
Method in brief: (§1)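 Log-phase HL-60 cells at 4×10^4 cells/mL in RPMI-1640 with 10% FBS, 37 °C, 5% CO2. Treated 72 h with compound, with or without 5 nM ATRA. Cells washed in cold PBS, given MTT (5 mg/mL solution) in HBSS for 2 h at 37 °C in the dark. Formazan dissolved in DMSO, absorbance read at 570 nm. Viability given as % of vehicle control; means ± SD, four independent experiments.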

HL-60 [3] = experiment: Cytotoxicity against human HL60 cells after 72 hrs by MTT assay; type: functional, cell-based; method in brief: as §1
HL-60 [4] = experiment: Cytotoxicity against human HL60 cells at 2.5 uM after 72 hrs by MTT assay relative to control; type: functional; method in brief: as §1
HL-60 [5] = experiment: Cytotoxicity against human HL60 cells at 5.0 uM after 72 hrs by MTT assay relative to control; type: functional; method in brief: as §1
HL-60 [6] = experiment: Induction of cell differentiation in human HL60 cells at 1.0 uM after 72 hrs by NBT reduction assay; type: functional
HL-60 [7] = experiment: Induction of cell differentiation in human HL60 cells at 2.5 uM after 72 hrs by NBT reduction assay; type: functional
HL-60 [8] = experiment: Cytotoxicity against human HL60 cells at 2.5 uM after 72 hrs by MTT assay; type: functional; method in brief: as §1
HL-60 [9] = experiment: Induction of cell differentiation in human HL60 cells at 5.0 uM after 72 hrs by NBT reduction assay; type: functional
HL-60 [10] = experiment: Cytotoxicity against human HL60 cells at 5.0 uM after 72 hrs by MTT assay; type: functional, cell-based; method in brief: as §1
HL-60 [11] = experiment: Induction of cell differentiation in human HL60 cells at 2.5 uM after 72 hrs by NBT reduction assay relative to control; type: functional
HL-60 [12] = experiment: Cytotoxicity against human HL60 cells at 1.0 uM after 72 hrs by MTT assay relative to control; type: functional; method in brief: as §1
HL-60 [13] = experiment: Cytotoxicity against human HL60 cells at 2 uM after 72 hrs by MTT assay relative to control; type: functional; method in brief: as §1
HL-60 [14] = experiment: Induction of cell differentiation in human HL60 cells at 0.5 uM after 72 hrs by NBT reduction assay; type: functional
HL-60 [15] = experiment: Cell cycle arrest in human HL60 cells assessed as increase in G0/G1 phase accumulation at 2 uM after 72 hrs by flow cytometry; type: functional
Method in brief: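 HL-60 cells at 4×10^4 cells/mL, 72 h with vehicle, ATRA (5 nM or 1 µM), 2 µM compound alone, or 2 µM compound plus 5 nM ATRA. Cells fixed in 70% ice-cold ethanol at -20 °C overnight. Stained 30 min at 37 °C in the dark with 1% Triton X-100, 0.1 mg/mL RNase and 4 µg/mL propidium iodide. G0/G1 fraction by flow cytometry; means ± SD, four experiments.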

[16] = Cytotoxicity against human leukocytes after 48 hrs by MTT assay; type: cell-based; conditions: Leukocyte
Method in brief: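 Human normal leukocytes in RPMI-1640 with 10% FBS. Treated with vehicle, compound alone, or compound plus 5 nM ATRA; 48 h per the legend (72 h per methods). Viability by MTT with formazan absorbance at 570 nm; 50% growth-inhibition concentration reported. Means ± SD, four experiments.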

HL-60 [17] = experiment: Induction of cell differentiation in human HL60 cells at 2.0 uM after 72 hrs by NBT reduction assay relative to control; type: functional
HL-60 [18] = experiment: Cytotoxicity against human HL60 cells at 0.5 uM after 72 hrs by MTT assay relative to control; type: functional; method in brief: as §1
HL-60 [19] = experiment: Cytotoxicity against human HL60 cells at 2 uM after 72 hrs by MTT assay; type: functional, cell-based; method in brief: as §1
HL-60 [20] = experiment: Induction of cell differentiation in human HL60 cells at 2.0 uM after 72 hrs by NBT reduction assay; type: functional, cell-based
HL-60 [21] = experiment: Induction of cell differentiation in human HL60 cells at 10.0 uM after 72 hrs by NBT reduction assay; type: functional
HL-60 [22] = experiment: Cytotoxicity against human HL60 cells at 10.0 uM after 72 hrs by MTT assay relative to control; type: functional; method in brief: as §1
HL-60 [23] = experiment: Effect on morphology in human HL60 cells assessed as spindle-shape at 2 uM after 72 hrs; type: functional, cell-based
Method in brief: (§2)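 HL-60 cells (4×10^4) treated 72 h with vehicle, 2 µM compound alone, 2 µM compound plus 5 nM ATRA, 5 nM ATRA, or 1 µM ATRA. Unstained cells examined for spindle shape at 200× magnification. Liu's-stained cells examined by optical microscopy for horseshoe-shaped nuclei.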

HL-60 [24] = experiment: Effect on morphology in human HL60 cells assessed as population of horseshoe-shape nuclei at 2 uM after 72 hrs; type: functional, cell-based; method in brief: as §2
HL-60 [25] = experiment: Cytotoxicity against human HL60 cells at 1.0 uM after 72 hrs by MTT assay relative to ATRA; type: functional; conditions: in the assay text read “relative to control” for “relative to ATRA”; method in brief: as §1
HL-60 [26] = experiment: Cytotoxicity against human HL60 cells at 0.1 uM after 72 hrs by MTT assay relative to control; type: functional; method in brief: as §1
HL-60 [27] = experiment: Induction of cell differentiation in human HL60 cells at 0.1 uM after 72 hrs by NBT reduction assay; type: functional
HL-60 [28] = experiment: Cytotoxicity against human HL60 cells at 0.5 uM after 72 hrs by MTT assay; type: functional; method in brief: as §1

SMILES	IC50 (HL-60 [3]; Homo sapiens, HL-60, 72 h) [µM]	Activity (HL-60 [4]) [%]	Activity (HL-60 [5]) [%]	Activity (HL-60 [6])	Activity (HL-60 [7])	Activity (HL-60 [9])	Activity (HL-60 [12]) [%]	Activity (HL-60 [14]) [%]	further results
CC(c1ccccc1)N1C(=O)/C(=C\c2ccc3ccccc3n2)c2ccccc21 (centres undefined)	3.4	81.3	18.5	0.8%	1%	–	–	–	Activity (HL-60 [1]): 15%; Activity (HL-60 [2]): 103.2%
O=C1/C(=C\c2ccccn2)c2ccccc2N1Cc1ccccc1	3.6	–	24.7	0.7%	0.7%	3.4%	–	–	Activity (HL-60 [2]): 116.6%; Activity (HL-60 [8]): 98.5%
CC(c1ccccc1)N1C(=O)/C(=C\c2ccnc3ccccc23)c2ccccc21 (centres undefined)	–	31	–	1.2%	–	Toxic	72.6	–	Activity (HL-60 [10]): Toxic; Activity (HL-60 [11]): 20.8%
CC(c1ccccc1)N1C(=O)/C(=C\c2cnc3ccccc3c2)c2ccccc21 (stereo in doubt; 25) [listing 1 of 2 here]	–	–	–	0.3%	–	–	70.9	0.8	Activity (HL-60 [13]): 24.7%; IC50 (HL-60 [3]; hl-60): 1.4 µM; Activity (HL-60 [15]): 49.8%; IC50 [16]: 14 µM; Activity (HL-60 [17]): 33.9%; Activity (HL-60 [18]): 89.5%
O=C1/C(=C\c2cnc3ccccc3c2)c2ccccc2N1Cc1ccccc1	3.2	70.6	10.9	0.7%	0.8%	–	–	–	Activity (HL-60 [1]): 23.6%; Activity (HL-60 [2]): 117.4%
CC(c1ccccc1)N1C(=O)/C(=C\c2ccncc2)c2ccccc21 (centres undefined)	–	–	–	0.8%	–	–	49.2	1	Activity (HL-60 [19]): Toxic; Activity (HL-60 [20]): Toxic; Activity (HL-60 [18]): 66.7%
O=C1/C(=C\c2ccnc3ccccc23)c2ccccc2N1Cc1ccccc1	10.6	–	73.8	0.8%	–	2.1%	85.2	–	Activity (HL-60 [21]): 4.7%; Activity (HL-60 [22]): 51.2%
O=C1/C(=C\c2ccc3ccccc3n2)c2ccccc2N1Cc1ccccc1	2.8	55.7	12.2	2%	2%	4.4%	82.7	–	–
O=C1/C(=C\c2cccnc2)c2ccccc2N1Cc1ccccc1	3.8	75.9	25.4	0.7%	0.8%	2.7%	93.2	–	–
CC(c1ccccc1)N1C(=O)/C(=C\c2cnc3ccccc3c2)c2ccccc21 (stereo in doubt; 25) [listing 2 of 2 here]	–	–	–	–	–	–	–	–	Activity (HL-60 [23]): Active; Activity (HL-60 [24]): Active
O=C1/C(=C\c2cc[n+]([O-])cc2)c2ccccc2N1Cc1ccccc1	2.9	43.4	22	1.6%	3.2%	–	–	–	Activity (HL-60 [1]): 11.5%; Activity (HL-60 [25]): 90%
CC(c1ccccc1)N1C(=O)/C(=C\c2ccccn2)c2ccccc21 (centres undefined)	5.9	87.1	55.7	0.7%	0.7%	2%	90	–	–
O=C1/C(=C\c2ccncc2)c2ccccc2N1Cc1ccc2ccccc2c1	–	–	–	Toxic	–	–	–	0.7	Activity (HL-60 [2]): Toxic; Activity (HL-60 [26]): 78.2%; Activity (HL-60 [27]): 0.8%; Activity (HL-60 [18]): 59.6%
O=C1/C(=C\c2ccncc2)c2ccccc2N1Cc1cccc2ccccc12	–	–	–	0.5%	Toxic	–	–	0.8	Activity (HL-60 [2]): 90.8%; Activity (HL-60 [28]): 103.6%; Activity (HL-60 [8]): Toxic
CC(c1ccccc1)N1C(=O)/C(=C\c2cccnc2)c2ccccc21 (centres undefined)	3.3	87	19.6	0.8%	2.5%	–	88	–	Activity (HL-60 [11]): 2.5%
CC(c1ccccc1)N1C(=O)/C(=C\c2cnc3ccccc3c2)c2ccccc21 (stereo in doubt; 25Z)	1.5	–	–	3.8%	–	–	82.3	1.3	Activity (HL-60 [13]): 20.3%; Activity (HL-60 [28]): 116.1%; Activity (HL-60 [17]): 40.8%
CC(c1ccccc1)N1C(=O)/C(=C/c2cnc3ccccc3c2)c2ccccc21 (centres undefined)	1.4	–	–	4.3%	–	–	82.9	0.8	Activity (HL-60 [13]): 25.5%; Activity (HL-60 [28]): 109.9%; Activity (HL-60 [17]): 37.7%
O=C1/C(=C\c2ccncc2)c2ccccc2N1Cc1ccccc1	1.9	24.4	–	1.2%	–	–	85.6	0.3	Activity (HL-60 [28]): 101%; Activity (HL-60 [11]): 7%

Source: ChEMBL document CHEMBL1144771, “Synthesis of 1-substituted 3-pyridinylmethylidenylindolin-2-ones and 1-substituted 3-quinolinylmethylidenylindolin-2-ones as the enhancers of ATRA-induced differentiation in HL-60 cells” (Bioorg Med Chem, 2008)
